Most compounds without a hit are left out; they make up all but 8.4% or so of the library.
PostGolgi ctrl = yeast control strain growth, post-Golgi counter-screen. efflux-deficient yeast background strain, growth absorbance A615, 16 h. inhibition, % at 10 µM. 98,000 tested, 5% active. AID 738
PostGolgi yeast = growth inhibition of a yeast mutant, post-Golgi transport screen; post-Golgi transport phenotypic cell assay; inhibition, % at 10 µM; 98,000 tested, 0.9% active; AID 739;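 further: yeast cells grown in 1536-well plates; yeast grown about 18 h at 30C before absorbance read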
tolC growth inh = growth inhibitors of E. coli BW25113 tolC mutant. OD615. growth inhibition, % at 10 µM (by protocol). 65,000 tested, 2.2% active. AID 573;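 active means growth inhibition at or above a cutoff equal to the mean over every tested compound plus 3 SD, cut at about 60% in these data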;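 further: growth measured after 20 h incubation at 37 °C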
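Test system: tolC-deleted E. coli BW25113 | Medium: LB with kanamycin 50 µg/mL | Compound dosing: Single concentration, 10 µM final per compound | Schedule: 37 °C, 20 h exposure | Measured by: OD at 615 nm | Evaluation: Percent growth inhibition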
Ecoli WT expand = E. coli BW25113 growth inhibition, expanded screen. OD600 absorbance. growth inhibition, % at 100 µM. 98,000 tested, 0.15% active. AID 710;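 active means growth inhibition above about 50% at one test dose, limit read from the data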;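 further: growth measured after 20 h incubation at 37 °C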
Cav3 T inh = blocks human Cav3.2 T-type calcium channel; B-score at 10 µM; O95180; Cav3.2-expressing cells, Fluo-4 calcium fluorescence FDSS; hits give low values; 100,000 tested, 4% active; AID 449739;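 active means single-dose well whose peak fluorescence ratio is a statistical outlier from its plate by either plate-standardised score or position-corrected B-score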
Target sequence (O95180 whole entry, looked up): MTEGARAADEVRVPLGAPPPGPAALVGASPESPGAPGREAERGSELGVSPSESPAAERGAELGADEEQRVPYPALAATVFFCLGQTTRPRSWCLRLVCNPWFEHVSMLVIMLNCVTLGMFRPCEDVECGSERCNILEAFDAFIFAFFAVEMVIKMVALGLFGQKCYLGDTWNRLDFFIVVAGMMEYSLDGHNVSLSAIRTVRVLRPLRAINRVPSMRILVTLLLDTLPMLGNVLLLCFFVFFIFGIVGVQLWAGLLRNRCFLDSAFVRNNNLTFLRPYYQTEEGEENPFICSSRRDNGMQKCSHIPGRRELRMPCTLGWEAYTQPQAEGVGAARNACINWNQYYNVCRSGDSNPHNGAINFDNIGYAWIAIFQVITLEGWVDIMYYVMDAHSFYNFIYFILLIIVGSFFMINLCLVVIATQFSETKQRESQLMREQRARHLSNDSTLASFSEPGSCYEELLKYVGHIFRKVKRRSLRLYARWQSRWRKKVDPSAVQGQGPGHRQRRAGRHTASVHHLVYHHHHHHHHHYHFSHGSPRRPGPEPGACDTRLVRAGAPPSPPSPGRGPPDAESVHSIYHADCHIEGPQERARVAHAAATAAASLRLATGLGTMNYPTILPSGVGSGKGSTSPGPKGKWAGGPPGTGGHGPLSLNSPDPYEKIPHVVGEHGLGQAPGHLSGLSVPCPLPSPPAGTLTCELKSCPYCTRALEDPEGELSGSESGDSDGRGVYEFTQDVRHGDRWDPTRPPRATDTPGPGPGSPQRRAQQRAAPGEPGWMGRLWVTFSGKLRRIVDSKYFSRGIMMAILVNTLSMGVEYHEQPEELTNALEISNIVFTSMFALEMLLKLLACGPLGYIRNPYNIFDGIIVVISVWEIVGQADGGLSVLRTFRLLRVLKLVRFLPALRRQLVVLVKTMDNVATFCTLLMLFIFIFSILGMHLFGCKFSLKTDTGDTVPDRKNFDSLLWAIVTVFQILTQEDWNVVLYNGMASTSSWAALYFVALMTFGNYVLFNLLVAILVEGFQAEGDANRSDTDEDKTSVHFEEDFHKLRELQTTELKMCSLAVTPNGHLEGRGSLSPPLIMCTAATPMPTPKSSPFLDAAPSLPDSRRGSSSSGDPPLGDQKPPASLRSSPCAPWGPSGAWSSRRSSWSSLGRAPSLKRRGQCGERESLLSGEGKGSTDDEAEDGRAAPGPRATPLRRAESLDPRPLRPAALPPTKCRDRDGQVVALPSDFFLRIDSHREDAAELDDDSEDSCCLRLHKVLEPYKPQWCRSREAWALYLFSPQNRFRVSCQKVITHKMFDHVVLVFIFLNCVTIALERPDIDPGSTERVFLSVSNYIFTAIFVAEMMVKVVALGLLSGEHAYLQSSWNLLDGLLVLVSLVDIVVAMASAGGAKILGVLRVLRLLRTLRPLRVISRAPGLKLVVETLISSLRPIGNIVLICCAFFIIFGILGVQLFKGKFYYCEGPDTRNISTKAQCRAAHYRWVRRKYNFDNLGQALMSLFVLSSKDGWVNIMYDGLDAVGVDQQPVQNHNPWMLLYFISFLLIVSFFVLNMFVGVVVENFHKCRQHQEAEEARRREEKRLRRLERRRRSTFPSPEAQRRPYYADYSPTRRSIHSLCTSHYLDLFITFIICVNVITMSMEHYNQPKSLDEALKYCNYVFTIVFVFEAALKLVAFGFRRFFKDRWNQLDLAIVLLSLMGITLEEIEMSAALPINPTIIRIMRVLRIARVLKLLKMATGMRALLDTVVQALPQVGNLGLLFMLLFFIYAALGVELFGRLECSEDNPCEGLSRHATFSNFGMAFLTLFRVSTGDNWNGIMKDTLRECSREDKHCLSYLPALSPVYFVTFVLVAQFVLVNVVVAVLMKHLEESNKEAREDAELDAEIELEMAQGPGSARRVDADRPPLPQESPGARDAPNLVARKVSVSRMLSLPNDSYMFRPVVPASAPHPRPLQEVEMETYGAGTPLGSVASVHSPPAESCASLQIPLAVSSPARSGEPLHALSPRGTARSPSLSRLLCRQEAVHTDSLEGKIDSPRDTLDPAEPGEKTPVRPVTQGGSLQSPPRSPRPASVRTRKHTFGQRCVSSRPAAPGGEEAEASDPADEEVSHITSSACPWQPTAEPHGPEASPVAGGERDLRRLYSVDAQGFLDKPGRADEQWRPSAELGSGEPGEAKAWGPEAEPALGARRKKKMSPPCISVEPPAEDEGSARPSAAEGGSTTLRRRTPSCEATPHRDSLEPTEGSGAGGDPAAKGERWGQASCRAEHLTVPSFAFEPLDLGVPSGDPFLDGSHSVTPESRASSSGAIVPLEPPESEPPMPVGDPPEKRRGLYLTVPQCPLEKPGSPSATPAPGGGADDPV
Large screens that a line does not name were inactive. Unless noted, no stated cut-off is given here; in the data, active means inhibition above about 30%; inactive means the rest.

CC1CCCc2sc3nc(NCc4ccco4)n4ncnc4c3c21 (stereo not drawn)	PostGolgi ctrl 57, tolC growth inh 81
COc1ccc(N(C(=O)Cn2cnc3ccccc32)C(C(=O)NC2CCCCC2)c2ccccc2)cc1 (stereo not drawn)	Cav3 T inh -3.5 (no result: tolC growth inh)
CC(=O)Nc1cc(NC(C)=O)cc(C(=O)OCC(=O)N2CC(C)OC(C)C2)c1 (stereo not drawn)	none
CN1/C(=C\C(=O)COC(=O)CN2C(=O)C3CC=CCC3C2=O)C(C)(C)c2ccccc21 (stereo not drawn)	none
Clc1ccc(Cn2cc(/C=N/n3cnnc3)c3ccccc32)c(Cl)c1	PostGolgi ctrl 32 (no result: tolC growth inh, Cav3 T inh)
CCc1cc(C(=O)NNC(=S)Nc2cc(C)ccc2C)cs1	none (no result: PostGolgi ctrl, PostGolgi yeast, tolC growth inh, Ecoli WT expand)
CCc1nnc(NC(=O)CSc2nnc(C3CCCCC3)n2-c2cccc(Cl)c2)s1	Cav3 T inh -4.3 (no result: tolC growth inh)
CCOC(=O)c1ccc(NC(=O)C(C)NS(=O)(=O)c2ccc(OC)cc2)cc1 (stereo not drawn)	PostGolgi ctrl 36
CCCn1c(=O)c2ccccc2n2c(SCC(=O)NCc3cccs3)nnc12	PostGolgi ctrl 40.3
O=S(=O)(Nc1cnc2ccccc2c1)N1CCCCCC1	none
CCN(CC)S(=O)(=O)c1cccc(-c2nnc(SC(C)C(=O)NCCC3=CCCCC3)o2)c1 (stereo not drawn)	Cav3 T inh -2.9
CC(C)(C)c1csc(NC(=O)c2ccc(Cl)s2)n1	tolC growth inh 100
CCCCOC(=O)C1=C(C)NC2=C(C(=O)CCC2)C1c1cc(OC)ccc1OC (stereo not drawn)	none (no result: Cav3 T inh)
O=C(CSc1nccn1-c1ncc(C(F)(F)F)cc1Cl)c1ccc(Cl)cc1	PostGolgi ctrl 32, Cav3 T inh -2.5 (no result: tolC growth inh)
Cc1cc(C)nc(SCc2nnc(SCC(=O)Nc3nccs3)n2C)n1	none (no result: PostGolgi ctrl, PostGolgi yeast, tolC growth inh, Ecoli WT expand)
COc1ccc(NC(=O)n2nc(OC(=O)c3cccs3)cc2N)cc1	none (no result: PostGolgi ctrl, PostGolgi yeast, tolC growth inh, Ecoli WT expand)
Cc1ccc(NCN2C(=O)C3CC=CCC3C2=O)cc1 (stereo not drawn)	none (no result: PostGolgi ctrl, PostGolgi yeast, tolC growth inh, Ecoli WT expand)
O=C(Nc1nc2ccccc2s1)C1CC(=O)N(c2ccc(Cl)cc2)C1 (stereo not drawn)	PostGolgi ctrl 40, Cav3 T inh -4.7 (no result: tolC growth inh)
Cc1sc(NC(=O)C2CCCCC2C(=O)O)c(C(N)=O)c1-c1ccc(C(C)(C)C)cc1 (stereo not drawn)	PostGolgi ctrl 30 (no result: tolC growth inh, Cav3 T inh)
COc1ccc(C(=O)c2c[nH]c(C(=O)NCc3cccs3)c2)cc1	none (no result: tolC growth inh, Cav3 T inh)
Cc1c(NS(=O)(=O)c2ccc3c(c2)c(=O)n(C)c(=O)n3C)c(=O)n(-c2ccccc2)n1C	none (no result: Cav3 T inh)
CN(C)CC(=O)c1ccc(-c2ccccc2)cc1	none
S=c1[nH]nc(COc2ccccc2)n1/N=C/c1ccc(Br)s1	PostGolgi ctrl 31 (no result: tolC growth inh, Cav3 T inh)
CCCCn1c(CNC(=O)C(C)(C)C)nc2ccccc21	none
Cc1cc(NC(=O)Cn2nnc3sc4c(c3c2=O)CCC(C(C)(C)C)C4)no1 (stereo not drawn)	PostGolgi ctrl 31, tolC growth inh 76, Cav3 T inh -7.3
O=C(NCc1ccccc1)C1=C[C@H](C2CC2)C[C@H](OCCCCO)O1	none (no result: PostGolgi ctrl, PostGolgi yeast, tolC growth inh, Ecoli WT expand)
O=C(c1ccco1)N1c2ccccc2Sc2ccccc21	PostGolgi ctrl 32.0, Cav3 T inh -4.66
NC(=O)CSc1nc(N)c2c3c(sc2n1)CCCCC3	PostGolgi ctrl 31
O=C(CSCc1ccccc1Cl)NNC(=S)Nc1ccccc1	none (no result: tolC growth inh)
COc1ccc(C2=NC(C(F)(F)F)(C(F)(F)F)c3c(n(C)c(=O)n(C)c3=O)N2)cc1	PostGolgi yeast 92 (no result: tolC growth inh)
CCOc1ccc(S(=O)(=O)NC(C)(C)C)cc1-c1nc2c(C(C)(C)C)nn(C)c2c(=O)[nH]1	none
COc1ccccc1C(=O)Nc1nnc(-c2ccc(Cl)cc2)o1	none (no result: PostGolgi ctrl, PostGolgi yeast, Ecoli WT expand)
COc1cc2c(cc1OC)CN(S(=O)(=O)c1ccc3c(c1)OCCO3)CC2	none
O=C1c2ccccc2NC(c2ccc(Cl)cc2Cl)N1O (stereo not drawn)	Ecoli WT expand 58
Cc1ccc(-c2cc(C(F)F)n3ncc(C(=O)N4CCN(c5ccccn5)CC4)c3n2)cc1	Cav3 T inh -5.3
O=C1NC[C@@H](Cc2cccc3ccccc23)N(CC2(c3ccccc3)CC2)C1=O	none (no result: PostGolgi ctrl, PostGolgi yeast, tolC growth inh, Ecoli WT expand)
Cc1ccc(C)c(-n2nnnc2SCC(=O)NCCC2=CCCCC2)c1	PostGolgi ctrl 39, Cav3 T inh -7
C/C=C/c1ccc(OCCCCn2cncn2)c(OC)c1	PostGolgi ctrl 31
COC(=O)c1nn(-c2cccc(C(F)(F)F)c2)c(=O)cc1Sc1ccccn1	none (no result: tolC growth inh)
Cc1ccc(-c2noc(CCC(=O)NCCN3CCc4ccccc4C3)n2)cc1	Cav3 T inh -7.1
C[C@@H](NCCc1ccc(O)cc1)[C@@H](O)c1ccc(O)cc1	none (no result: PostGolgi ctrl, PostGolgi yeast, tolC growth inh, Ecoli WT expand)
Cc1n[nH]c(C)c1N1C(=O)c2cccc3c(Br)ccc(c23)C1=O	none (no result: PostGolgi ctrl, PostGolgi yeast, tolC growth inh, Ecoli WT expand)
Clc1ccccc1OCc1nnc(-c2ccccc2Br)o1	tolC growth inh 72
COc1cccc(-n2c(SCC(=O)Nc3nccs3)nnc2-c2ccoc2C)c1	Cav3 T inh -4 (no result: PostGolgi ctrl, PostGolgi yeast, tolC growth inh, Ecoli WT expand)
Cc1ccc(C(c2nnnn2C2CCCC2)N2CCN3CCCC3C2)cc1 (stereo not drawn)	none (no result: tolC growth inh)
Cc1[nH][nH]c(=O)c1C(c1ccc(-c2ccc(Cl)cc2Cl)o1)c1c(C)[nH][nH]c1=O	none (no result: tolC growth inh)
COc1ccc(-c2cc3nc(C)cc(NCCO)n3n2)cc1	none
Cc1ccc(CN(C#N)c2nc(C)cc(C)n2)cc1	none (no result: tolC growth inh)
CCCCS(=O)(=O)C(=C1Nc2ccccc2N1)S(=O)(=O)CCCC	PostGolgi ctrl 30
O=C1CC(c2ccc(Cl)cc2)CC(O)=C1C=NCc1ccc(Cl)c(Cl)c1 (stereo not drawn)	none (no result: tolC growth inh)
CC(C)n1c(SCC(=O)N2c3ccccc3Sc3ccccc32)nc2c1c(=O)n(C)c(=O)n2C	PostGolgi ctrl 38.5
CCN(CC(O)Cn1c2ccccc2c2ccccc21)S(=O)(=O)c1ccc(F)cc1 (stereo not drawn)	PostGolgi ctrl 50 (no result: tolC growth inh)
CCOC(=O)c1c(-c2ccc(OC)cc2)csc1NC(=O)CCN1C(=O)c2ccccc2C1=O	none (no result: tolC growth inh)
COc1ccc(C(=O)Oc2ccc(=O)n(-c3ccccc3)n2)cc1	none (no result: tolC growth inh)
C/C(=N\OC(=O)c1ccc(F)cc1)c1sc(-c2ccccc2)nc1C	none (no result: tolC growth inh)
CCOC(=O)N1CCN(c2ncnc3c2[nH]c2ccc(F)cc23)CC1	none (no result: tolC growth inh)
S=C(Nc1ccccc1)N1CCn2c1nc1ccccc12	PostGolgi ctrl 38.0 (no result: tolC growth inh)
COC(=O)c1cc(NC(=O)C2COc3ccccc3O2)ccc1Cl (stereo not drawn)	PostGolgi ctrl 30
COc1ccc(N2CCN(CC(O)COc3ccc4c(c3)CCC4)CC2)cc1 (stereo not drawn)	PostGolgi ctrl 38 (no result: tolC growth inh)
Oc1sc(C=Nc2ccccc2)c2ccccc12	Cav3 T inh -5.1 (no result: tolC growth inh)
CC(C(=O)Oc1ccc2c(c1)OCO2)N1C(=O)c2ccccc2C1=O (stereo not drawn)	Cav3 T inh -3.6

Compound activity from PubChem.
